Data from ChEMBL document CHEMBL4393678, “Novel Tetrahydroquinazolinamines as Selective Histamine 3 Receptor Antagonists for the Treatment of Obesity” (J Med Chem, 2019).
Calls of active or inactive are those of the source. No cut-off for these calls is given here.

Assays:
[1] = Fraction unbound in C57BL/6J mouse brain by equilibrium dialysis method; format: ADME, tissue-based
Procedure, shortened: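 Plasma protein binding and unbound fraction in mouse brain tissue homogenate measured by equilibrium dialysis.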

[2] = biological target: T1, G-protein coupled bile acid receptor 1 (Homo sapiens) (UniProt Q8TDU6); experiment: Agonist activity at Gs-coupled GPBAR1 (unknown origin) expressed in HEK293T cells assessed as inhibition of forskolin-stimulated cAMP accumulation preincubated for 10 to 15 followed by forskolin-stimulation by Glo-sensor assay; format: functional, cell-based
T1 sequence (whole entry): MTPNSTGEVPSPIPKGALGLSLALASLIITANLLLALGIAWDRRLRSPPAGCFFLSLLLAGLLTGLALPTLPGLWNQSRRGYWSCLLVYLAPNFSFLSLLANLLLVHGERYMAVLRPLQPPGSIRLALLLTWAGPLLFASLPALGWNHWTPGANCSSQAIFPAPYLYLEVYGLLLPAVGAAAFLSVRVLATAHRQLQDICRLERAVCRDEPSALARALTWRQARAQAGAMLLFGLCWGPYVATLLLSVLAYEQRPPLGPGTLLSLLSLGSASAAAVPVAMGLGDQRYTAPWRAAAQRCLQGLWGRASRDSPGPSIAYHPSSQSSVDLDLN

[3] = biological target: T2, Muscarinic acetylcholine receptor M1 (Homo sapiens) (UniProt P11229); experiment: Agonist activity at M1R (unknown origin) expressed in HEK293 cells harboring luc2P/NFAT-RE plasmid at 10 uM after 6 to 8 hrs by luciferase reporter gene assay; format: cell-based
T2 sequence (whole entry): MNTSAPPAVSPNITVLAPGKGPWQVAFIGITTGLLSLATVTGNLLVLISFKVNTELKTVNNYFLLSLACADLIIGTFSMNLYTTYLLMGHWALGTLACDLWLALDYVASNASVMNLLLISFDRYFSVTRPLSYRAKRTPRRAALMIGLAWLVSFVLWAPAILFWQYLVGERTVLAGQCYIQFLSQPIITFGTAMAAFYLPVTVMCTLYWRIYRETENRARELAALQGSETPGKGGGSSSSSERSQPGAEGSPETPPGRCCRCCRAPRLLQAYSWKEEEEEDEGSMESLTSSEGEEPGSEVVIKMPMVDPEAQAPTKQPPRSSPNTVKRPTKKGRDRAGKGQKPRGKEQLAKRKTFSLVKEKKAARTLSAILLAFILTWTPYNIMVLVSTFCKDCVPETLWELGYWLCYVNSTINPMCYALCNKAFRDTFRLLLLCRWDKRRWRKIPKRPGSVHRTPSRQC
Procedure, shortened: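 NFAT-RE luciferase assay in HEK293T cells transiently co-transfected with luc2P/NFAT-RE plasmid and receptor plasmid. Cells plated in DMEM and incubated overnight at 37 °C, 5% CO₂. Compounds and reference ligands applied for 6-8 h. Luciferase read after adding Bright-Glo substrate (1 mg/ml final).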

[4] = Half life in C57BL/6J mouse brain assessed as 4-(2-Amino-8-methyl-5,6,7,8-tetrahydroquinazolin-4-yl)phenol level at 20 mg/kg, po by LC-MS/MS analysis; format: ADME, organism-based; conditions: in vivo
Procedure, shortened: (§1)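 Male C57BL/6J mice (6-8 weeks, 20 ± 5 g) fasted overnight (12-16 h) got a single 20 mg/kg oral dose as 2.5 mg/mL suspension in 1% w/v gum acacia; n=5 per time point. Serum and brain (PBS homogenate 1:6 w/v) sampled up to 24 h. Parent and demethylated metabolite quantified by LC-MS/MS after liquid-liquid extraction (C18, MRM, phenacetin internal standard; linear 0.25-200 ng/mL). Two-compartment open model fit.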

[5] = Apparent clearance in C57BL/6J mouse serum at 20 mg/kg, po by LC-MS/MS analysis; format: ADME, organism-based; procedure, shortened: as §1
[6] = Half life in C57BL/6J mouse serum assessed as 4-(2-Amino-8-methyl-5,6,7,8-tetrahydroquinazolin-4-yl)phenol level at 20 mg/kg, po by LC-MS/MS analysis; format: ADME, organism-based; conditions: in vivo; procedure, shortened: as §1
[7] = Half life in C57BL/6J mouse serum at 20 mg/kg, po by LC-MS/MS analysis; format: ADME, organism-based; procedure, shortened: as §1
[8] = Ratio of AUClast in C57BL/6J mouse brain assessed as 4-(2-Amino-8-methyl-5,6,7,8-tetrahydroquinazolin-4-yl)phenol level to AUClast in C57BL/6J mouse serum assessed as 4-(2-Amino-8-methyl-5,6,7,8-tetrahydroquinazolin-4-yl)phenol level; format: ADME
Procedure, shortened: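 Male C57BL/6J mice (6–8 weeks) were fasted 12–16 h, then given a single oral dose of 20 mg/kg as a 2.5 mg/mL suspension in 1% gum acacia/water (n=5 per time point). Serum and brain (homogenised 1:6 in PBS) were sampled up to 24 h. Parent and demethylated metabolite were measured by LC-MS/MS (range 0.25–200 ng/mL). AUC ran to the last observation.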

Mus musculus [9] = experiment: Anti-obesity activity in high fat diet-induced obese C57BL/6J mouse model assessed as reduction in body weight at 10 to 20 mg/kg, po; format: functional, organism-based; conditions: TDE = time-dependent effect
Histamine H3 receptor = Histamine H3 receptor (Homo sapiens, UniProt Q9Y5N1); experiment: (§2) Antagonist activity at recombinant human Gi-coupled H3 receptor expressed in HEK293T cells assessed as reduction in histamine-induced inhibition of forskolin-stimulated cAMP accumulation preincubated for 10 to 15 followed by histamine addition for 10 mins and subsequent forskolin-stimulation by Glo-sensor assay; format: functional, cell-based
[10] = biological target: Kappa-type opioid receptor (Homo sapiens) (UniProt P41145); experiment: as §2, with “at” for “at recombinant human”, “KOR (unknown origin)” for “H3 receptor”; format: functional, cell-based
[11] = biological target: Kappa-type opioid receptor (Homo sapiens) (UniProt P41145); experiment: Agonist activity at Gi-coupled KOR (unknown origin) expressed in HEK293T cells assessed as inhibition of forskolin-stimulated cAMP accumulation preincubated for 10 to 15 followed by forskolin-stimulation by Glo-sensor assay; format: functional, cell-based
Mus musculus [12] = experiment: Anorexic effect in high fat diet-induced obese C57BL/6J mouse model assessed as reduction in cumulative food intake at 20 mg/kg, po pretreated for 30 mins followed by food addition measured after 4 hrs relative to control; format: functional; set-up: scale not given: the % may be the effect or the level left
Procedure, shortened: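 Mice starved 12 h (8:00 am to 8:00 pm) with water available, then housed singly. Compound given orally in 5% gum acacia in normal saline; vehicle group received the same. Cumulative food intake measured over 4 h of the night phase (9:00 pm to 1:00 am), starting 30 min after dosing. Antagonism arms: imitet 5 mg/kg i.p. 30 min before compound, or α-methyl-DL-histidine 20 mg/kg i.p. 2 h before.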

[13] = AUClast in C57BL/6J mouse brain assessed as 4-(2-Amino-8-methyl-5,6,7,8-tetrahydroquinazolin-4-yl)phenol level at 20 mg/kg, po by LC-MS/MS analysis; format: ADME, organism-based; set-up: dose 20 mg/kg, time 0 - last, route oral; conditions: in vivo
Procedure, shortened: (§3)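 Male C57BL/6J mice, 6-8 weeks, 20 ± 5 g, fasted overnight (12-16 h), n = 5 per time point. Single 20 mg/kg oral dose given by feeding needle as a 2.5 mg/mL suspension in 1% w/v gum acacia and water. Serum and brain (homogenized 1:6 w/v in PBS) sampled up to 24 h. Liquid-liquid extraction, then LC-MS/MS in positive MRM mode with phenacetin as internal standard. Linear range 0.25-200 ng/mL. Non-compartmental and compartmental analysis.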

[14] = AUClast in C57BL/6J mouse serum assessed as 4-(2-Amino-8-methyl-5,6,7,8-tetrahydroquinazolin-4-yl)phenol level at 20 mg/kg, po by LC-MS/MS analysis; format: ADME, organism-based; set-up: dose 20 mg/kg, time 0 - last, route oral; conditions: in vivo; procedure, shortened: as §3

Chain of Kappa-type opioid receptor (Homo sapiens) (P41145 whole entry): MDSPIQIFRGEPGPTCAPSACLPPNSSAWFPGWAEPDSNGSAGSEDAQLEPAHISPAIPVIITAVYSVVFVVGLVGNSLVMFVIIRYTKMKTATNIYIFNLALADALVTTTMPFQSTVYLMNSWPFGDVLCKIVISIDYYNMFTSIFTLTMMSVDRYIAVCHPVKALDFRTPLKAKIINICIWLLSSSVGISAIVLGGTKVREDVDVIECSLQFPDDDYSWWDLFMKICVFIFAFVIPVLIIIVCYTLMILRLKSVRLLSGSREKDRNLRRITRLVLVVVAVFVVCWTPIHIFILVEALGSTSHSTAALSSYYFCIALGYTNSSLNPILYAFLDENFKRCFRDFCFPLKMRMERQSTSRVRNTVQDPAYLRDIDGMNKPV
Chain of Histamine H3 receptor (Q9Y5N1 whole entry): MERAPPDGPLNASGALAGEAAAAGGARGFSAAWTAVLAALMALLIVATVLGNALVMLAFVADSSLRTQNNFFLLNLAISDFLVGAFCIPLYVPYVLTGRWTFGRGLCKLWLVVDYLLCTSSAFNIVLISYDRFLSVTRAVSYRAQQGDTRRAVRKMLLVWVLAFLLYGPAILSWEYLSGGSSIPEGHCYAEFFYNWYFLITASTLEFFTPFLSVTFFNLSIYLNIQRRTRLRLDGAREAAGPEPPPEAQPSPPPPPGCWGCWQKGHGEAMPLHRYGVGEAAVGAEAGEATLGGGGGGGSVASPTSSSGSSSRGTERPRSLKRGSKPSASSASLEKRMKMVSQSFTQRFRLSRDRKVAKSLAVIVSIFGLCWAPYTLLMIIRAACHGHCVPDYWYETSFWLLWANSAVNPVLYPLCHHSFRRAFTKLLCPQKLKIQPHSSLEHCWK

In the case of COc1ccc(-c2nc(N)nc3c2CCCC3C)cc1 (racemic), the fraction unbound [1] is reported as 0.284, the Activity [2] is reported as “inactive” and the Activity [3] is reported as “inactive”. It also gave a t1/2 [4] of 1.2 h, a CL/F [5] of 172 mL/min/kg and a t1/2 [6] of 2.1 h. The half-life [7] was 1.9 h, the “Ratio AUC” value [8] was 6.1% and the Activity (Mus musculus [9]) was “Tde”. The IC50 (Histamine H3 receptor) was 40 nM, the INH [10] was greater than 10 µM and the inhibition [11] was “inactive”. It also gave an Activity (Mus musculus [12]) of 28%, an AUClast [13] of 100.7 ng·h/mL and an AUClast [14] of 1646.9 ng·h/mL.
